Activity calls are given as the source filed them.
Legend:
[1] = molecular target: Sodium-dependent serotonin transporter (Rattus norvegicus) (UniProt P31652); assay: Ability to inhibit the uptake of [3H]- serotonin(5-HT) 0.1 uM concentration at rat brain synaptosomes; format: functional, subcellular
How it was run: (§1)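 Male Wistar rat brain synaptosomes (P2 fraction): hypothalamus for NE, striatum for DA, cerebral cortex for 5-HT. Buffer is Tris- or HEPES-buffered salt medium with glucose, ascorbate and nialamide, pH 7.4 at 37 °C. Preincubated 10 min at 37 °C with compound. Uptake started with [3H]NE 100–300 nM, [3H]DA 50–300 nM or [3H]5-HT 100–200 nM, incubated 3 min (DA) or 6–10 min (NE, 5-HT). Blanks held on ice. Filtered, counted by scintillation.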

Mus musculus [2] = assay: Ability to antagonise intraperitoneal dose; inactive (<10% antagonism) at 30 mg/kg is represented as I-30.; format: functional, organism-based; set-up: dose 30 mg/kg
How it was run: (§2)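 Nonfasted male Swiss Webster mice, 18–24 g, ten per dose level and in saline controls. Test compound given ip 30 min before tetrabenazine 32 mg/kg ip; dose expressed as free base. Motor activity and ptosis scored. Control response ≤90% corrected by Abbott's formula.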

Rattus norvegicus [3] = species: Rattus norvegicus; assay: Ability to inhibit the uptake of tritiated dopamine (DA); format: functional; how it was run: as §1
Mus musculus [4] = assay: (§3) Ability to antagonise intraperitoneal dose; inactive (<10% antagonism) at 30 mgjkg is represented as I-30.; format: functional, organism-based; how it was run: as §2
Mus musculus [5] = species: Mus musculus; assay: Gross behavioral effects ascertained in mice; W indicates weak stimulant or depressant activity of little significance.; format: functional, organism-based
How it was run: (§4)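 Male Swiss Webster mice, 18–24 g, three per dose, given ip doses of 1, 3, 10, 30, 100 and 300 mg/kg. Observed for gross behavior and held for 4 days. Scored as weak (W), stimulant (S), depressant (D) or convulsant (C).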

[6] = molecular target: Norepinephrine transporter (Rattus norvegicus, UniProt Q9WTR4); assay: Inhibition of uptake of tritiated norepinephrine (NE) in rat synaptosomes; format: subcellular, Brain
Norepinephrine transporter, sequence (Q9WTR4 whole entry): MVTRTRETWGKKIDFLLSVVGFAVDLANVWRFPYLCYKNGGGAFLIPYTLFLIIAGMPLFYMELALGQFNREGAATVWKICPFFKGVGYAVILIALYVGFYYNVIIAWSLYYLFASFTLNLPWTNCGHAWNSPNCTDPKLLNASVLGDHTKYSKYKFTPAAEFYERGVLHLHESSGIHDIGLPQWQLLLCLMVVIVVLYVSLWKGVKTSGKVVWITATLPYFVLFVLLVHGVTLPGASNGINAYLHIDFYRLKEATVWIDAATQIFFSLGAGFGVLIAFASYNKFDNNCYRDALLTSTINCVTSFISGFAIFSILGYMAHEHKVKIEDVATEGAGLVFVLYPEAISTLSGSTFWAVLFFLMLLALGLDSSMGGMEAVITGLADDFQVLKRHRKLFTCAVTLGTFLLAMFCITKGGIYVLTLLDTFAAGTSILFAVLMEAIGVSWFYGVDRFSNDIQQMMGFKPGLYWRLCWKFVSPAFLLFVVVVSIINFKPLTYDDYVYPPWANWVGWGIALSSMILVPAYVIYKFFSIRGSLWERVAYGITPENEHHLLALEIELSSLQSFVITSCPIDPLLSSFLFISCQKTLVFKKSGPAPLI

Mus musculus [7] = species: Mus musculus; assay: Gross behavioral effects ascertained in mice; S indicates significant stimulant properties.; format: functional, organism-based; how it was run: as §4
[8] = molecular target: Muscarinic acetylcholine receptor (Rattus norvegicus) (UniProt P08482+P08483+P08485+P08911+P10980); assay: Binding affinity towards Muscarinic acetylcholine receptor at 10 uM concentration; format: protein assay
[9] = molecular target: D(1A) dopamine receptor (Rattus norvegicus) (UniProt P18901); assay: Binding affinity towards Dopamine receptor D1 at 1.0 uM concentration
D(1A) dopamine receptor (Rattus norvegicus), sequence (P18901 whole entry): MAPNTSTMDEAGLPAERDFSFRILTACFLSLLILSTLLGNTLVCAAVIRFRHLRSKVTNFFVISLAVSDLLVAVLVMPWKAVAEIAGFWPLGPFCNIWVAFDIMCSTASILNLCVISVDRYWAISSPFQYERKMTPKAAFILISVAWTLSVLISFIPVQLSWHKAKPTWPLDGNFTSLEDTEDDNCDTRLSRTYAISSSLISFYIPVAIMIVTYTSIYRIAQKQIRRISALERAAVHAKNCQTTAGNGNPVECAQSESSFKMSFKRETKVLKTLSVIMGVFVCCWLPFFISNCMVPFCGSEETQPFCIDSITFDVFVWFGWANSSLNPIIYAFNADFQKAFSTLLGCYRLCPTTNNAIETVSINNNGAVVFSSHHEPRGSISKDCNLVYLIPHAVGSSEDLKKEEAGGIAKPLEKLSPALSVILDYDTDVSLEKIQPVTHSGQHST
How it was run: (§5)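 Rat brain crude synaptic membranes in 20 mM NaHEPES pH 7.5. Ligands: α1 cortex […] 0.4 nM, nonspecific with (-)-NE 100 μM, 30 min at 25 °C. […] D2 striatum [3H]spiperone 0.05 nM with (+)-butaclamol 1 μM, 45 min at 37 °C. S1 cortex [3H]5-HT 1 nM plus glutathione and MgCl2, with 5-HT 10 μM, 20 min at 37 °C. […] Samples filtered on GF/B and counted.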

Rattus norvegicus [10] = assay: Ability to inhibit the uptake of tritiated norepinephrine (NE) 0.1 mg/kg concentration; format: functional
Rattus norvegicus [11] = assay: Ability to inhibit the uptake of tritiated serotonin(5-HT) 0.1 mg/kg concentration; format: functional
Mus musculus [12] = assay: as §3; format: functional, organism-based; remark: listed apart in the source
How it was run: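 Swiss Webster male albino mice, nonfasted, 18–24 g, 10 per dose and in saline control. Compound given ip 30 min before TBZ 32 mg/kg ip. Motor activity and ptosis scored. Response corrected by Abbott's formula when control response was 90% or less. Doses expressed as free base.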

Mus musculus [13] = species: Mus musculus; assay: Gross behavioral effects ascertained in mice; D indicates significant depressant properties.; format: functional, organism-based
How it was run: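 Male Swiss Webster albino mice, 18–24 g, three per dose, given ip 1, 3, 10, 30, 100 and 300 mg/kg. Gross behaviour observed and held 4 days. Estimated LD50 range from lethality count on day 4. Scored as weak stimulant/depressant, significant stimulant, significant depressant or overt convulsant.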

[14] = molecular target: T1, Serotonin 2 (5-HT2) receptor (Rattus norvegicus) (UniProt P30994+P08909+P14842); assay: Binding affinity towards 5-hydroxytryptamine 2 receptor at 1.0 uM concentration; format: protein assay; how it was run: as §5
T1 sequence (P08909 whole entry, looked up): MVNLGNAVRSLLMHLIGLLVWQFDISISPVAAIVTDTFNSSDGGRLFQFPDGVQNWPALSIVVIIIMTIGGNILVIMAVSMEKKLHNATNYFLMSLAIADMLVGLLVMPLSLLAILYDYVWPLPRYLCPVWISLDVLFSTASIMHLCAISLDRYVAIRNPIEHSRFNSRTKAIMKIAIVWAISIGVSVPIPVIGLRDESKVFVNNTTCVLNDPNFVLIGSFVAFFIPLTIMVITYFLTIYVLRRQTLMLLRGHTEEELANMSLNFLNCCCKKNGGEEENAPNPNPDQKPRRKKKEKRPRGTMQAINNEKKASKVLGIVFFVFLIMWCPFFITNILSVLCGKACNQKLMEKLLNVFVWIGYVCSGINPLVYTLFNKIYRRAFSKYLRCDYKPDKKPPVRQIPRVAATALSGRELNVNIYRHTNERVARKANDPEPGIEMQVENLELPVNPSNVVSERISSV
T1 sequence (P14842 whole entry, looked up): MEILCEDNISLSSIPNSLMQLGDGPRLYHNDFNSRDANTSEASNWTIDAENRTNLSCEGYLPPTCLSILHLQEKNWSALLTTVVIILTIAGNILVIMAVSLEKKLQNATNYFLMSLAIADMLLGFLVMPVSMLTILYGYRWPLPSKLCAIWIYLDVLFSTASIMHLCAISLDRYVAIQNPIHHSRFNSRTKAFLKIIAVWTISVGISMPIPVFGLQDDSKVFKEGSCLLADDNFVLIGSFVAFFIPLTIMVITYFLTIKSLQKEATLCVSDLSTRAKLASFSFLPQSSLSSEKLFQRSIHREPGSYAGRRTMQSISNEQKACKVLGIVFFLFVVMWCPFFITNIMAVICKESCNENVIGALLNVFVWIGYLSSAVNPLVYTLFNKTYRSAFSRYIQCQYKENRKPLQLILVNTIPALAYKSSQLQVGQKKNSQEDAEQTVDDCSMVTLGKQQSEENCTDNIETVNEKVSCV
T1 sequence (P30994 whole entry, looked up): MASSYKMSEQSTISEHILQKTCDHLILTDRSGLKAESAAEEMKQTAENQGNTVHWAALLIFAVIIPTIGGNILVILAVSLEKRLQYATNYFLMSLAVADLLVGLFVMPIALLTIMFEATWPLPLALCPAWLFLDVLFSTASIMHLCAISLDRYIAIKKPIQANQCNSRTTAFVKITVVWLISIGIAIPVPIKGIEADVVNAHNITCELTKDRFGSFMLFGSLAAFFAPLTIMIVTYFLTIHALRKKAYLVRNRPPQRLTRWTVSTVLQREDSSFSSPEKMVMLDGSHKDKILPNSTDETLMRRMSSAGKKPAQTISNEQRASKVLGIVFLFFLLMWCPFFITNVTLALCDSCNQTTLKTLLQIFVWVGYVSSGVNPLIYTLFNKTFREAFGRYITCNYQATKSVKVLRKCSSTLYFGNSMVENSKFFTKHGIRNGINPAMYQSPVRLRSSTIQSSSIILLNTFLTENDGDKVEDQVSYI

Mus musculus [15] = assay: Ability to antagonise intraperitoneal 30 mg/kg dose; inactive (<10% antagonism) at 30 mgjkg is represented as I-30.; format: functional, organism-based; set-up: dose 30 mg/kg; how it was run: as §2
[16] = molecular target: Sodium-dependent serotonin transporter (Rattus norvegicus) (UniProt P31652); assay: Inhibition of tritiated serotonin(5-HT) uptake at 0.1 uM concentration; format: functional; how it was run: as §1
Rattus norvegicus [17] = species: Rattus norvegicus; assay: Ability to inhibit the uptake of tritiated norepinephrine (NE) at 0.1 uM concentration; format: functional; how it was run: as §1
[18] = molecular target: Adrenergic receptor alpha-1 (Rattus norvegicus) (UniProt P15823+P23944+P43140); assay: Binding affinity towards alpha-1 adrenergic receptor at 1.0 uM concentration; format: protein assay; how it was run: as §5
[19] = molecular target: Sodium-dependent dopamine transporter (Rattus norvegicus) (UniProt P23977); assay: Inhibition of tritiated dopamine (DA) uptake at 0.1 uM concentration; format: functional; how it was run: as §1
Sodium-dependent dopamine transporter (Rattus norvegicus), sequence (P23977 whole entry): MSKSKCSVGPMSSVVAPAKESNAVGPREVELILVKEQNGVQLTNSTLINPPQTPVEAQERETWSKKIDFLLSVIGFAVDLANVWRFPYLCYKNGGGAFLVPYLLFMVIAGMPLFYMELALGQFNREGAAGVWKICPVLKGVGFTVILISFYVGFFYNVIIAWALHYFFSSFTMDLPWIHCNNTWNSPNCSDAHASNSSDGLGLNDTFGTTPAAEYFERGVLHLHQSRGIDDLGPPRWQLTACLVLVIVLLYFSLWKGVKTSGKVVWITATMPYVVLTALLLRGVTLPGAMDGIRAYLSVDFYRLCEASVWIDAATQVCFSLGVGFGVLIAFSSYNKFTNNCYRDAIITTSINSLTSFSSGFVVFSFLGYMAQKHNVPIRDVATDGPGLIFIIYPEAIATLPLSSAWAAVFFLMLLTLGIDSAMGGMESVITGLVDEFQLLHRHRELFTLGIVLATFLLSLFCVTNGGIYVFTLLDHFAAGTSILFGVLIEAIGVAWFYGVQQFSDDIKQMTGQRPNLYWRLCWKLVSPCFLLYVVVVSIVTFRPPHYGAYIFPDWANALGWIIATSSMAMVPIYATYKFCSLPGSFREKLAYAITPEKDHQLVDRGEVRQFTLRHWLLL

[20] = molecular target: Sodium-dependent dopamine transporter (Rattus norvegicus, UniProt P23977); assay: Inhibition of the uptake of tritiated dopamine (DA) in rat synaptosomes; format: subcellular, Brain
Sodium-dependent dopamine transporter, sequence (P23977 whole entry): as above

Mus musculus [21] = species: Mus musculus; assay: Gross behavioral effects ascertained in mice; C indicates overt convulsant; format: functional, organism-based; how it was run: as §4
Mus musculus [22] = species: Mus musculus; assay: Gross behavioral effects ascertained in mice; format: functional, organism-based; how it was run: as §4
Mus musculus [23] = assay: Ability to antagonise intraperitoneal administration; weakly active (>=10% and <=30% antagonism) at 30 mg/kg is represented as >30; format: functional; conditions: ip; how it was run: as §2
Rattus norvegicus [24] = species: Rattus norvegicus; assay: Ability to inhibit the uptake of tritiated norepinephrine (NE) 0.1 uM concentration; format: functional; how it was run: as §1
Mus musculus [25] = assay: as §3; format: functional, organism-based; how it was run: as §2; remark: listed apart in the source
[26] = molecular target: T1, Serotonin 2 (5-HT2) receptor (Rattus norvegicus); assay: Binding affinity towards 5-hydroxytryptamine 2 receptor; format: protein assay; conditions: concentration not given here; how it was run: as §5

Sodium-dependent serotonin transporter (Rattus norvegicus), sequence (P31652 whole entry): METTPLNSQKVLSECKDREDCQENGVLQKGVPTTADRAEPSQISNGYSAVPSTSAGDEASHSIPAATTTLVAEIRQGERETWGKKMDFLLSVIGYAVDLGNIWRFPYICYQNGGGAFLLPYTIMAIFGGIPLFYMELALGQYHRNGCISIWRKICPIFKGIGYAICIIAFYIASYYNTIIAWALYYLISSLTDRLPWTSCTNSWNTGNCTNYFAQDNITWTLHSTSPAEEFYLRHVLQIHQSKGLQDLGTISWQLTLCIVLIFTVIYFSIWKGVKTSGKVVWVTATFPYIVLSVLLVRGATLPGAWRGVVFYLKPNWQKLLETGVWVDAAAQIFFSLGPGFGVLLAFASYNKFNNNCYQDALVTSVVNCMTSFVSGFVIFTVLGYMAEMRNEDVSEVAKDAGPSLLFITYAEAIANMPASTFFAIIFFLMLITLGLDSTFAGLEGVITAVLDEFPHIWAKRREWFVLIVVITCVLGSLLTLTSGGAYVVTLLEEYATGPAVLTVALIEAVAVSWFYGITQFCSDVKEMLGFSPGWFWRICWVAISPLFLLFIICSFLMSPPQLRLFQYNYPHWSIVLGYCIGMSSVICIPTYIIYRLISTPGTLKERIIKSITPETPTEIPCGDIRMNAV

C[C@@]12CCCCN1C[C@H](c1ccccc1)c1ccccc12
inhibition [1]: 15% | ED50 (Mus musculus [2]): inactive | Ki (Rattus norvegicus [3]): 36.4 nM | ED50 (Mus musculus [4]): inactive | behavior (Mus musculus [5]): Weak | Ki [6]: 10.5 nM

c1ccc([C@@H]2CN3CCC[C@@H]3c3ccccc32)cc1 (stereo in doubt; 7b)
behavior (Mus musculus [7]): Stimulant | inhibition [8]: 0% | inhibition [9]: 35%

c1ccc([C@@H]2CN3CCC[C@H]3c3[nH]c4ccccc4c32)cc1
ED50 (Mus musculus [2]): inactive | inhibition in vivo at 0.1 mg/kg (Rattus norvegicus [10]): 7% | inhibition in vivo at 0.1 mg/kg (Rattus norvegicus [11]): -21% | ED50 (Mus musculus [12]): inactive | behavior (Mus musculus [13]): Significant depressant

Br.COc1cc([C@@H]2CN3CCC[C@H]3c3ccccc32)cc(OC)c1OC
ED50 (Mus musculus [2]): inactive | inhibition [14]: 88% | ED50 (Mus musculus [15]): inactive | inhibition [16]: 12% | Inhibition (Rattus norvegicus [17]): 9% | inhibition [18]: 90% | behavior (Mus musculus [5]): Partial stimulant | inhibition [19]: 0%

COc1ccc([C@@H]2CN3CCCC3c3cc(OC)c(OC)cc32)cc1OC (stereo not given in full)
ED50 (Mus musculus [2]): inactive | ED50 (Mus musculus [15]): inactive | inhibition [16]: 10% | Inhibition (Rattus norvegicus [17]): 18% | Ki [20]: 355 nM | behavior (Mus musculus [21]): Overt convulsant

Br.CS(=O)(=O)c1ccc([C@@H]2CN3CCC[C@@H]3c3ccccc32)cc1
ED50 (Mus musculus [2]): inactive | behavior (Mus musculus [22]): inactive | ED50 at 30 mg/kg (Mus musculus [23]): > 30 mg/kg

C[C@@]12CCCCN1C[C@@H](c1ccccc1)c1ccccc12
inhibition [1]: 4% | Ki [20]: > 1000 nM | Ki (Rattus norvegicus [24]): 2 nM | ED50 (Mus musculus [4]): inactive | behavior (Mus musculus [21]): Overt convulsant | ED50 (Mus musculus [25]): inactive

FC(F)(F)c1cccc([C@@H]2CN3CCC[C@@H]3c3ccccc32)c1 (stereo in doubt; (+)-37b)
inhibition [26]: 44% | inhibition [18]: 48% | behavior (Mus musculus [5]): Partial stimulant

— ChEMBL document CHEMBL1123812, “Pyrroloisoquinoline antidepressants. 2. In-depth exploration of structure-activity relationships” (J Med Chem, 1987)
